Values after ≈ are worked out from the molar mass of the structure shown.
Key:
Escherichia coli = assay: Antibacterial activity against Escherichia coli after 18 to 22 hrs by […]; format: functional
Proteus vulgaris = assay: Antibacterial activity against Proteus vulgaris after 18 to 22 hrs by […]; format: functional
Klebsiella aerogenes = assay: Antibacterial activity against Enterobacter aerogenes after 18 to 22 hrs by […]; format: functional
Klebsiella pneumoniae = assay: Antibacterial activity against Klebsiella pneumoniae after 18 to 22 hrs by […]; format: functional
Staphylococcus aureus = assay: Antibacterial activity against Staphylococcus aureus after 18 to 22 hrs by […]; format: functional
Staphylococcus warneri = assay: Antibacterial activity against Staphylococcus warneri after 18 to 22 hrs by […]; format: functional
Streptococcus pyogenes = assay: Antibacterial activity against Streptococcus pyogenes after 18 to 22 hrs by […]; format: functional
Enterococcus faecalis = assay: Antibacterial activity against Enterococcus faecalis after 18 to 22 hrs by […]; format: functional
Candida albicans = assay: Antifungal activity against 10 strains of Candida albicans after 24 hrs by […]; format: functional
Pichia kudriavzevii = assay: Antifungal activity against 3 strains of Candida krusei after 24 hrs by […]; format: functional
Candida parapsilosis = assay: Antifungal activity against 4 strains of Candida parapsilosis after 24 hrs by […]; format: functional; details: Lodderomyces parapsilosis
[Candida] sake = Antifungal activity against 2 strains of Candida sake after 24 hrs by […]; format: functional; details: Fermentozyma sake
Nakaseomyces glabratus = assay: Antifungal activity against 4 strains of Candida glabrata after 24 hrs by […]; format: functional
Candida tropicalis = assay: Antifungal activity against 4 strains of Candida tropicalis after 24 hrs by […]; format: functional
HEp-2 [1] = assay: Antiproliferative activity against human Hep2 cells assessed as cell survival fraction after 24 hrs by MTT assay; format: cell-based; details: HEp-2, 24 h
In short: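 Hep2 laryngeal carcinoma cells seeded in triplicate at 1 × 10^5/well in serum-free DMEM. Exposed 24 h at 37 °C, 5% CO2, to six concentrations ([…]); DMSO ≤0.5%. MTT reagent added for 2 h at 37 °C, then detergent for 2 h at room temperature in the dark. OD550 minus OD650 read. EC50 from ≥3 independent experiments.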

[2] = Antiproliferative activity against human Hep2 cells assessed as cell survival fraction at 100 ug/mL after 24 hrs by MTT assay; format: cell-based; details: HEp-2 cells, read-out: Survival
In short: (§1)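 Hep2 (human laryngeal carcinoma) cells maintained in DMEM + 10% FBS + 1% pen/strep, 37 °C, 5% CO2. Seeded in triplicate at 1 × 10^5/well in serum-free medium and exposed 24 h at 37 °C to six compound concentrations (100–0.05). DMSO stock diluted in medium, final DMSO ≤0.5%. MTT reagent added for 2 h at 37 °C, then detergent for 2 h at RT in the dark. Read as OD550 minus OD650.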

[3] = Antiproliferative activity against human Hep2 cells assessed as cell survival fraction at 50 ug/mL after 24 hrs by MTT assay; format: cell-based; details: HEp-2 cells, read-out: Survival; in short: as §1
[4] = Antiproliferative activity against human Hep2 cells assessed as cell survival fraction at 10 ug/mL after 24 hrs by MTT assay; format: cell-based; details: HEp-2 cells, read-out: Survival; in short: as §1
[5] = Antiproliferative activity against human Hep2 cells assessed as cell survival fraction at 5 ug/mL after 24 hrs by MTT assay; format: cell-based; details: HEp-2 cells, read-out: Survival; in short: as §1
[6] = Antiproliferative activity against human Hep2 cells assessed as cell survival fraction at 0.5 ug/mL after 24 hrs by MTT assay; format: cell-based; details: HEp-2 cells, read-out: Survival; in short: as §1
[7] = Antiproliferative activity against human Hep2 cells assessed as cell survival fraction at 0.05 ug/mL after 24 hrs by MTT assay; format: cell-based; details: HEp-2 cells, read-out: Survival; in short: as §1
HEp-2 [8] = assay: Cytotoxicity against human Hep2 cells assessed as cell survival fraction after 24 hrs by trypan blue exclusion method; format: cell-based; details: HEp-2, 24 h
In short: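 Hep2 cells in DMEM with 10% FBS and 1% penicillin-streptomycin, at 37 °C, 5% CO2, grown to 60–70% confluency. Seeded at 1 × 10^5/mL and exposed 24 h to six concentrations ([…]); DMSO ≤0.5%. Controls were cells alone, cells with DMSO, and 1 mM nitroprusside. Scraped cells mixed 1:1 with 0.4% trypan blue; blue cells counted as dead by hemocytometer, two operators. EC50 from ≥3 independent experiments.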

[9] = Cytotoxicity against human Hep2 cells assessed as cell survival fraction at 100 ug/mL after 24 hrs by trypan blue exclusion method; format: cell-based; details: HEp-2 cells, read-out: Survival
In short: (§2)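 Hep2 cells grown in DMEM + 10% FBS + 1% pen/strep at 37 °C, 5% CO2, used at 60–70% confluency. Exponential-phase cells (1 × 10^5/mL) incubated 24 h with six concentrations (100–0.05), final DMSO ≤0.5%. Controls were cells alone or cells + DMSO, with 1 mM sodium nitroprusside as positive control. Cells scraped off, mixed 1:1 with 0.4% trypan blue and counted on a hemocytometer by two operators. Blue cells were scored dead; results given as % viable cells.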

[10] = Cytotoxicity against human Hep2 cells assessed as cell survival fraction at 50 ug/mL after 24 hrs by trypan blue exclusion method; format: cell-based; details: HEp-2 cells, read-out: Survival; in short: as §2
[11] = Cytotoxicity against human Hep2 cells assessed as cell survival fraction at 10 ug/mL after 24 hrs by trypan blue exclusion method; format: cell-based; details: HEp-2 cells, read-out: Survival; in short: as §2
[12] = Cytotoxicity against human Hep2 cells assessed as cell survival fraction at 5 ug/mL after 24 hrs by trypan blue exclusion method; format: cell-based; details: HEp-2 cells, read-out: Survival; in short: as §2
[13] = Cytotoxicity against human Hep2 cells assessed as cell survival fraction at 0.5 ug/mL after 24 hrs by trypan blue exclusion method; format: cell-based; details: HEp-2 cells, read-out: Survival; in short: as §2
[14] = Cytotoxicity against human Hep2 cells assessed as cell survival fraction at 0.05 ug/mL after 24 hrs by trypan blue exclusion method; format: cell-based; details: HEp-2 cells, read-out: Survival; in short: as §2

Row | SMILES | MIC (Escherichia coli) | MIC (Proteus vulgaris) | MIC (Klebsiella aerogenes) | MIC (Klebsiella pneumoniae) | MIC (Staphylococcus aureus) | MIC (Staphylococcus warneri) | MIC (Streptococcus pyogenes) | MIC (Enterococcus faecalis) | MIC (Candida albicans) | MIC (Pichia kudriavzevii) | MIC (Candida parapsilosis) | MIC ([Candida] sake) | MIC (Nakaseomyces glabratus) | MIC (Candida tropicalis) | EC50 (HEp-2 [1]) | viability at 24 h, 100 ug/mL [2] | viability at 24 h, 50 ug/mL [3] | viability at 24 h, 10 ug/mL [4] | viability at 24 h, 5 ug/mL [5] | viability at 24 h, 0.5 ug/mL [6] | other results
1 | Ic1ccc(-c2csc(N/N=C/c3cccc4ccccc34)n2)cc1 | 16 µg/mL (≈ 35.1 µM) | 16 µg/mL (≈ 35.1 µM) | 16 µg/mL (≈ 35.1 µM) | 16 µg/mL (≈ 35.1 µM) | > 128 µg/mL | > 128 µg/mL | 32 µg/mL (≈ 70.3 µM) | 32 µg/mL (≈ 70.3 µM) | 0.25 µg/mL (≈ 0.549 µM) | 64 µg/mL (≈ 141 µM) | 2 µg/mL (≈ 4.39 µM) | 64 µg/mL (≈ 141 µM) | 2 µg/mL (≈ 4.39 µM) | 0.5 µg/mL (≈ 1.1 µM) | 35 µg/mL (≈ 76.9 µM) | 2% | 5% | 80% | 78% | 80% | viability at 24 h, 0.05 ug/mL [7]: 95%; EC50 (HEp-2 [8]): 40 µg/mL (≈ 87.8 µM); viability at 24 h, 100 ug/mL [9]: 0%; viability at 24 h, 50 ug/mL [10]: 39%; viability at 24 h, 10 ug/mL [11]: 73%; viability at 24 h, 5 ug/mL [12]: 80%; viability at 24 h, 0.5 ug/mL [13]: 80%; viability at 24 h, 0.05 ug/mL [14]: 90%
2 | CCCCC/C(C)=N/Nc1nc(-c2ccc(I)cc2)cs1 | > 128 µg/mL | > 128 µg/mL | > 128 µg/mL | > 128 µg/mL | 32 µg/mL (≈ 77.4 µM) | 32 µg/mL (≈ 77.4 µM) | 8 µg/mL (≈ 19.4 µM) | 32 µg/mL (≈ 77.4 µM) | 0.25 µg/mL (≈ 0.605 µM) | 2 µg/mL (≈ 4.84 µM) | 2 µg/mL (≈ 4.84 µM) | 32 µg/mL (≈ 77.4 µM) | 2 µg/mL (≈ 4.84 µM) | 0.5 µg/mL (≈ 1.21 µM) | 42 µg/mL (≈ 102 µM) | 0% | 22% | 89% | 90% | 100% | viability at 24 h, 0.05 ug/mL [7]: 100%; EC50 (HEp-2 [8]): 62 µg/mL (≈ 150 µM); viability at 24 h, 100 ug/mL [9]: 33%; viability at 24 h, 50 ug/mL [10]: 42%; viability at 24 h, 10 ug/mL [11]: 83%; viability at 24 h, 5 ug/mL [12]: 90%; viability at 24 h, 0.5 ug/mL [13]: 95%; viability at 24 h, 0.05 ug/mL [14]: 98%
3 | C/C(=N\Nc1nc(-c2ccc(I)cc2)cs1)c1ccncc1 | 16 µg/mL (≈ 38.1 µM) | 16 µg/mL (≈ 38.1 µM) | > 128 µg/mL | > 128 µg/mL | 8 µg/mL (≈ 19 µM) | 8 µg/mL (≈ 19 µM) | 4 µg/mL (≈ 9.52 µM) | 4 µg/mL (≈ 9.52 µM) | 0.25 µg/mL (≈ 0.595 µM) | 2 µg/mL (≈ 4.76 µM) | 2 µg/mL (≈ 4.76 µM) | 4 µg/mL (≈ 9.52 µM) | 2 µg/mL (≈ 4.76 µM) | 0.5 µg/mL (≈ 1.19 µM) | 25 µg/mL (≈ 59.5 µM) | 0% | 10% | 35% | 58% | 95% | viability at 24 h, 0.05 ug/mL [7]: 95%; EC50 (HEp-2 [8]): 30 µg/mL (≈ 71.4 µM); viability at 24 h, 100 ug/mL [9]: 0%; viability at 24 h, 50 ug/mL [10]: 37%; viability at 24 h, 10 ug/mL [11]: 30%; viability at 24 h, 5 ug/mL [12]: 66%; viability at 24 h, 0.5 ug/mL [13]: 85%; viability at 24 h, 0.05 ug/mL [14]: 90%
4 | CC1CC/C(=N\Nc2nc(-c3ccc(I)cc3)cs2)C1 (configuration not stated) | 32 µg/mL (≈ 80.5 µM) | 32 µg/mL (≈ 80.5 µM) | 32 µg/mL (≈ 80.5 µM) | > 128 µg/mL | 32 µg/mL (≈ 80.5 µM) | 32 µg/mL (≈ 80.5 µM) | 32 µg/mL (≈ 80.5 µM) | 32 µg/mL (≈ 80.5 µM) | 0.25 µg/mL (≈ 0.629 µM) | 2 µg/mL (≈ 5.03 µM) | 2 µg/mL (≈ 5.03 µM) | 4 µg/mL (≈ 10.1 µM) | 2 µg/mL (≈ 5.03 µM) | 0.5 µg/mL (≈ 1.26 µM) | 50 µg/mL (≈ 126 µM) | 10% | 28% | 90% | 92% | 100% | viability at 24 h, 0.05 ug/mL [7]: 100%; EC50 (HEp-2 [8]): 51 µg/mL (≈ 128 µM); viability at 24 h, 100 ug/mL [9]: 0%; viability at 24 h, 50 ug/mL [10]: 69%; viability at 24 h, 10 ug/mL [11]: 88%; viability at 24 h, 5 ug/mL [12]: 83%; viability at 24 h, 0.5 ug/mL [13]: 92%; viability at 24 h, 0.05 ug/mL [14]: 95%

— ChEMBL document CHEMBL2034842, “Synthesis, anti-Candida activity, and cytotoxicity of new (4-(4-iodophenyl)thiazol-2-yl)hydrazine derivatives” (Eur J Med Chem, 2012)
